Compound activity (PubChem BioAssay)
Kir21 inh: Kir2.1 (mouse) channel inhibition; P35561; B-score at 10 µM; HEK293-Kir2.1, FluxOR thallium flux fluorescence; active compounds read low; 0.85% of 310,000 active;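 active = fluorescence ratio B-score at or below minus 3 SD of library scores, with starting-brightness B-score within 2 SD, cut at about -4.2 in these data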;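 note: channel flux triggered by added potassium and thallium sulfate stimulus; B-score of peak minus minimum fluorescence over baseline after thallium stimulus; more negative B-score means stronger Kir2.1 block with less thallium influx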
KCNQ1 inh: human KCNQ1 channel inhibition; CHO-K1 KCNQ1, FluxOR thallium flux fluorescence; active compounds read high; B-score at 10 µM; 1.3% of 310,000 active; P51787; AID 2642;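 active = compounds whose thallium flux B-score, printed positive for inhibition, exceeds three library SD while starting fluorescence stays within three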;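 note: channel opened by potassium depolarization with thallium stimulus after 20 min compound exposure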
KCNK9 block: human KCNK9 channel inhibition | Q9NPC2 | B-score at 10 µM | 1.2% of 310,000 active | HEK293 KCNK9, FluxOR thallium flux fluorescence; active compounds read low;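 active = ratio B-score over 3 SD below the library mean, with starting fluorescence within 5 SD of its mean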;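 note: negative B-score means less thallium flux so channel inhibition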
hERG rescue: hERG (human) protection from proarrhythmic block. Q12809. activation (rescue from dofetilide block), less the hit threshold, % at 10 µM. CHO-hERG, FluxOR thallium flux, dofetilide IC70 present. 0.51% of 310,000 active;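 active = activation above the mean of controls blocked by dofetilide plus 5 SD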;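 note: thallium influx through hERG after potassium depolarization seen as dye fluorescence rise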
KCNQ1 act: potentiators or activators of human KCNQ1 potassium channel. P51787. CHO-K1 KCNQ1, thallium flux FluxOR fluorescence; active compounds read high. B-score at 10 µM. 0.35% of 310,000 active. AID 2648;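 active = fluorescence ratio B-score, a plate-corrected score, at least three library SD, with initial intensity B-score within 5 SD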
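Test system: CHO-K1 cells stably expressing KCNQ1 / Medium: assay buffer / Also added: depolarizing K+/Tl+ stimulus, K2SO4 and Tl2SO4 each 12.5 mM in 5x stock / Incubation: 90 min dye loading and 20 min compound exposure, both at room temperature / Signal: thallium influx via FluxOR fluorescence, kinetic imaging / Evaluation: B score of baseline-normalized fluorescence ratio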
KCNK3 inh: human KCNK3 channel inhibition, primary screen. B-score at 10 µM. CHO-KCNK3 thallium flux, FluxOR fluorescence; active compounds read low. O14649. 0.84% of 340,000 active;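 active = B-score under library mean minus 4 SD, starting fluorescence ratio at most library mean plus 5 SD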;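 note: more negative B-score means stronger inhibition of thallium flux through KCNK3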
Target sequence (O14649 whole entry, looked up): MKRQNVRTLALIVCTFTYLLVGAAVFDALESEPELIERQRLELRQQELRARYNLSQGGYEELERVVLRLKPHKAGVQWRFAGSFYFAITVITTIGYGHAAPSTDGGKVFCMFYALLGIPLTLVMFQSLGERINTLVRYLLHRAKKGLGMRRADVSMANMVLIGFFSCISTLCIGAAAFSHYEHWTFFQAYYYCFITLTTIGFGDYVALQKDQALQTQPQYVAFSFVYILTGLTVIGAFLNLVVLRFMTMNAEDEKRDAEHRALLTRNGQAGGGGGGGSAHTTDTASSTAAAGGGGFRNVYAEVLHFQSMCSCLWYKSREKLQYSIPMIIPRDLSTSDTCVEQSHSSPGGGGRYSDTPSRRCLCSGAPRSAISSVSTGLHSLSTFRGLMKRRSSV
Active calls of the source: *; i = inactive; / = no result given. Compounds with a hit are over-represented: about 3.8% of the library has one in this group of screens.

SMILES	Kir21 inh	KCNQ1 inh	KCNK9 block	hERG rescue	KCNQ1 act	KCNK3 inh
COc1ccc(CNC(=O)CN(C(=O)c2snc(C(N)=O)c2N)c2ccc(OC)c(OC)c2)cc1	0.34	i	i	-8.2	i	i
Cc1ccccc1NC(=S)NNC(=O)c1csc2c1CCC(C)C2 (centres undefined)	2.25	i	i	-7.8	10*	i
O=C(N/N=C/c1cc([N+](=O)[O-])ccc1O)c1cc(-c2ccccc2)nc2ccccc12	1.32	7*	i	-6.5	i	i
COc1ccc(N2CCN(C(=O)c3ccccc3F)CC2)c([N+](=O)[O-])c1	-1.27	i	i	-2.3	i	i
N#Cc1ccc(C(=O)CSc2n[nH]c(=O)n2-c2cccnc2)cc1	-0.08	i	i	-9.0	i	i
O=C1/C(=C/Nc2ccc3c(c2)OCO3)CCc2ccccc21	0.12	6*	i	-12.6	i	i
COc1ccc(CC(=O)NC(C)c2nnc(SCCOc3ccc(OC)cc3)n2C)cc1 (centres undefined)	-4.27*	i	i	-16.7	i	i
CC(C)(C)C(=O)Nc1nnc(SCC(=O)Nc2nccs2)s1	0.03	i	i	-5.0	i	i
CC(C)(C)C1CCC(=O)N(CCOc2ccccc2)CC1 (centres undefined)	-5.63*	i	i	-12.9	i	i
COc1ccc(-n2nnnc2-c2cnc3cc4c(cc3c2C)OCO4)cc1	-1.39	i	i	-11.7	i	i
CC1Cc2ccccc2N1S(=O)(=O)c1cccc(C(=O)NCc2ccccn2)c1 (centres undefined)	/	/	/	/	/	i
CCCCc1sc(-c2c(C#N)c(N)nc3c2CCCCC3)cc1[N+](=O)[O-]	1.3	i	-6.74*	-4.1	i	i
Cc1cc(C)c(OCCCCN2CCC(C)CC2)c(Br)c1	-5.51*	i	i	-10.2	i	i
Cc1ncc(S(=O)(=O)c2ccc(Cl)cc2)c(-c2ccccc2)n1	-4.78*	i	i	-7.0	i	i
COc1ccc(Br)cc1CNc1ccc(N2CCOCC2)cc1	0.48	i	i	-7.8	i	i
O=C(Nc1ccc(N2CCOCC2)cc1)c1ccc(Cl)nc1	0.53	i	i	-2.6	i	i
O=CN1Cc2ccccc2-c2ccccc2C1	0	i	i	-4.9	i	i
Cc1nnc(-c2ccc(N3CCOCC3)c([N+](=O)[O-])c2)o1	/	/	/	/	/	i
OC(c1ccc(F)cc1)(C1CCCCC1)C(CN1CCOCC1)c1ccccc1 (centres undefined)	-0.78	8*	i	-6.6	i	i
COc1ccc(C(=O)Nc2sc(C)c(-c3ccccc3)c2C#N)cc1OC	-0.34	6*	i	-4.9	i	-10.6*
Cc1cc(C(=O)CCl)c(C)n1-c1cccc([N+](=O)[O-])c1	-1.22	i	i	-9.7	11*	i
CCOc1ccc(C(c2c(NC(=O)c3ccco3)sc(C)c2C)N2CCOCC2)cc1 (centres undefined)	/	/	/	/	/	-10.6*
COc1ccc(-c2oc(NC(=O)CSc3ncn[nH]3)c(C#N)c2-c2ccc(OC)cc2)cc1	0.08	i	i	-18.4	i	-13.4*
CCOC(=O)Cc1ccc(NC(=O)c2cccc([N+](=O)[O-])c2)cc1	0.03	i	i	1.7	i	i
COc1cccc(CN2CCN(C(=O)c3cc(-c4ccncc4)nc4ccc(C)cc34)CC2)c1	-0.73	i	i	-36.0	i	i
SMILES	Kir21 inh	KCNQ1 inh	KCNK9 block	hERG rescue	KCNQ1 act	KCNK3 inh
O=C1CC2(CCN(S(=O)(=O)c3ccccc3F)CC2)Oc2ccccc21	1.42	i	i	-8.6	i	i
O=C(N/N=C/c1ccccn1)c1cc(-c2ccc(Cl)cc2)nc2ccccc12	-0.24	i	i	-10.6	i	i
COCC1CCN(C(=O)c2cc(COc3ccc(F)cc3F)on2)C1 (centres undefined)	0.45	i	i	0.7	i	i
CCN(CC)CC(O)COc1ccccc1C(=O)CCc1ccccc1 (centres undefined)	0	i	i	-11.1	i	i
CC1(C)CC(=O)C2=C(C1)Nc1ccccc1S2	0.71	i	i	-15.4	i	i
CC(C)(/C=N/NC(=O)CSCc1ccc(Cl)cc1)CCC#N	-1.13	i	i	5.1*	i	i
O=C(NCC1(c2ccccc2)CCCC1)c1ccccc1	-0.26	i	i	-10.9	i	i
CCC(C)c1ccccc1NC(=O)c1[nH]c(C)c(C(C)=O)c1C (centres undefined)	-0.68	i	i	5.8*	i	i
CCC(CC)c1nc(C#N)c(NC(C)c2ccccc2)o1 (centres undefined)	-6.12*	i	i	-13.5	i	i
CSc1ccccc1OCc1cc(C(=O)N(C)Cc2ccncn2)no1	0	i	i	-3.1	i	i
O=C(Cn1cnc2ccccc21)N/N=C/C(Br)=C/c1ccccc1	0.22	i	i	-6.3	i	i
Cc1ccc(NC(=O)CCc2ccc(S(=O)(=O)N3CCOCC3)cc2)c(Cl)c1	/	/	/	/	/	i
CCCCOc1ccc(CSC(=N)N)cc1Cl	-11.6*	i	i	-19.9	i	i
CC(c1ccccc1)N(CCC(c1ccccc1)C1CCOC(C)(C)C1)C(=O)c1ccco1 (centres undefined)	-6.01*	9*	i	-36.5	i	i
O=C(NC(=S)Nc1ccccc1C(=O)O)c1cncc(Br)c1	-0.24	i	i	-3.2	i	i
O=c1c2cc(Br)ccc2nc(-c2ccc([N+](=O)[O-])cc2)n1O	0.35	i	i	16.3*	26*	i
COc1ccc(CC2(C)OC(c3ccc(C)c([N+](=O)[O-])c3)=NN2C(C)=O)cc1 (centres undefined)	-2.14	i	i	-11.7	i	i
CCOc1ccccc1C(=O)Nc1cccc2ccccc12	1.49	i	i	-2.2	i	i
Cc1noc(C)c1CSc1ncnc2sc3c(c12)CCCCC3	-0.14	i	i	35.1*	11*	i
Cc1ccc(C(C)C)c(OCC(O)CN2CCc3ccccc3C2)c1 (centres undefined)	-9.13*	6*	i	-19.6	i	i
CCN(CC)CCNC(=O)COc1ccc(OC)cc1	0.04	i	i	-7.0	i	i
O=S(=O)(c1ccc(Cl)cc1)N1CCCC1c1nc(-c2ccc(Cl)cc2)no1 (centres undefined)	-1.05	i	i	-5.2	i	i
CCOc1ccc(N(CC(=O)N2CCN(c3ccccc3OC)CC2)S(=O)(=O)c2ccc(C)cc2)cc1	1.2	9*	i	-11.5	i	i
COc1ccc([N+](=O)[O-])cc1N(CC(O)CN(CC(C)C)CC(C)C)S(=O)(=O)c1ccccc1 (centres undefined)	0.16	i	-6.72*	-7.7	i	i
